Values after ≈ are worked out from the molar mass of the structure shown.
Tests used:
Type in all cases: functional
[1] = tested on: Mycobacterium tuberculosis; test: In vitro antibacterial activity against Mycobacterium tuberculosis H37Rv.
How it was run: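 Mycobacterium tuberculosis tested in vitro by gradient-plate test; minimum inhibitory concentration reported.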

Enterococcus faecalis [2] = test: In vitro antibacterial activity against Streptococcus faecalis MGH-2.
How it was run: (§1)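 Antibacterial testing in vitro by gradient-plate test. Read-out was the minimum inhibitory concentration, with values exceeding 25 reported as >25.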

Shigella sonnei = test: In vitro antibacterial activity against Shigella sonnei C-10.; how it was run: as §1
Plasmodium berghei [3] = test: Antimalarial activity as change in MST for drug-sensitive Plasmodium berghei infected mice (Mus musculus) after 72 hrs at 320 mg/kg subcutaneous dose
Plasmodium berghei [4] = test: Antimalarial activity as change in MST for drug-sensitive Plasmodium berghei infected mice (Mus musculus) at 80mg/kg subcutaneous dose over 72h
Plasmodium berghei [5] = test: Antimalarial activity as change in MST against drug-sensitive Plasmodium berghei infected mice (Mus musculus) at 20 mg/kg subcutaneous dose after 72h
Plasmodium berghei [6] = test: Antimalarial activity as change in MST for drug-sensitive Plasmodium berghei infected mice (Mus musculus) at 40 mg/kg subcutaneous dose over 72hr
Pseudomonas aeruginosa [7] = test: Compound was tested in vitro against Pseudomonas aeruginosa 28. by gradient-plate test.; how it was run: as §1
Plasmodium berghei [8] = test: Antimalarial activity as change in MST for drug-sensitive Plasmodium berghei infected mice (Mus musculus) at 640 mg/kg subcutaneous dose over 72 hr
Escherichia coli [9] = test: Tested in vitro against Escherichia coli Vogel. by gradient-plate test; how it was run: as §1
Staphylococcus aureus [10] = test: Compound was tested in vitro against […] U.C-76. by gradient-plate test.; how it was run: as §1
Staphylococcus aureus [11] = test: Compound was tested in vitro against […] S 18713 by gradient-plate test.; how it was run: as §1
Plasmodium berghei [12] = test: Antimalarial activity as change in MST against drug-sensitive Plasmodium berghei infected mice (Mus musculus) at 160 mg/kg subcutaneous dose after 72h
Staphylococcus aureus [13] = test: In vitro antibacterial activity against […] U.C-76.; how it was run: as §1
Staphylococcus aureus [14] = test: In vitro antibacterial activity against […] S 18713.; how it was run: as §1
Plasmodium berghei [15] = test: Antimalarial activity as survivor numbers at day 60 for drug-sensitive Plasmodium berghei infected mice (Mus musculus) at 640 mg/kg subcutaneous dose over 72 hr
How it was run: (§2)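 Mice infected with drug-sensitive P. berghei got one subcutaneous dose in sesame or peanut oil 72 h postinfection. Read-out is the number of mice alive at 60 days postinfection, termed "cured", without subinoculation to confirm parasitological cure. Groups of five per dose, or 10 where indicated.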

Pseudomonas aeruginosa [16] = test: In vitro against Pseudomonas aeruginosa 28. by gradient-plate test; how it was run: as §1
Plasmodium berghei [17] = test: Antimalarial activity as change in MST for drug-sensitive Plasmodium berghei infected mice (Mus musculus) at 40 mg/kg subcutaneous dose over 72 hr
Escherichia coli [18] = test: Compound was tested in vitro against Escherichia coli Vogel. by gradient-plate test.; how it was run: as §1
Plasmodium berghei [19] = test: Antimalarial activity as change in MST against drug-sensitive Plasmodium berghei infected mice (Mus musculus) at 320 mg/kg subcutaneous dose after 72 hr
Plasmodium berghei [20] = test: Antimalarial activity as survivor number at day 60 for drug-sensitive Plasmodium berghei infected mice (Mus musculus) at 640 mg/kg subcutaneous dose over 72 hr; how it was run: as §2
Plasmodium berghei [21] = test: Antimalarial activity as toxic deaths 2-5 days post infection for drug-sensitive Plasmodium berghei infected mice (Mus musculus) at 640 mg/kg subcutaneous dose over 72 hr
How it was run: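 P. berghei (drug-sensitive) infected mice dosed once subcutaneously 72 h postinfection, compound in sesame or peanut oil. Read-out is the count of deaths on days 2–5 after infection, attributed to drug toxicity. Five animals per dose level, or 10 where indicated.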

Plasmodium berghei [22] = test: Antimalarial activity as change in MST for drug-sensitive Plasmodium berghei infected mice (Mus musculus) at 80 mg/kg subcutaneous dose over 72 hr
Enterococcus faecalis [23] = test: Compound was tested in vitro against Streptococcus faecalis MGH-2. by gradient-plate test.; how it was run: as §1

| SMILES | MIC [1] [µg/mL] | MIC (Enterococcus faecalis [2]) [µg/mL] | MIC (Shigella sonnei) [µg/mL] | Delta MST (Plasmodium berghei [4]) [days] | Delta MST (Plasmodium berghei [5]) [days] | Delta MST (Plasmodium berghei [6]) [days] | Delta MST (Plasmodium berghei [8]) [days] | MIC (Escherichia coli [9]) [µg/mL] | Delta MST (Plasmodium berghei [12]) [days] | MIC (Staphylococcus aureus [13]) [µg/mL] | MIC (Staphylococcus aureus [14]) [µg/mL] | MIC (Pseudomonas aeruginosa [16]) [µg/mL] | Delta MST (Plasmodium berghei [19]) [days] | further results |
| --- | --- | --- | --- | --- | --- | --- | --- | --- | --- | --- | --- | --- | --- | --- |
| CN1CCN(S(=O)(=O)c2ccc3nc(N)nc(N)c3c2)CC1 | > 25 | 2 (≈ 6.2 µM) | > 25 | 1.5 | 0.3 | 1 | 11.8 | > 25 | 4.4 |  |  |  |  | Delta MST (Plasmodium berghei [3]): 8.9 days; MIC (Pseudomonas aeruginosa [7]): > 25 µg/mL; MIC (Staphylococcus aureus [10]): 2 µg/mL (≈ 6.2 µM); MIC (Staphylococcus aureus [11]): > 25 µg/mL |
| Nc1nc(N)c2cc(S(=O)(=O)N3CCCCC3)ccc2n1 | 10 (≈ 32.5 µM) | < 0.25 | 0.5 (≈ 1.63 µM) | 4.7 | 1.1 |  |  |  | 10.2 | < 0.25 | < 0.25 | > 25 | 12.9 | survivors at day 60 (Plasmodium berghei [15]): 5; Delta MST (Plasmodium berghei [17]): 4.4 days; MIC (Escherichia coli [18]): < 0.25 µg/mL |
| CN(C)S(=O)(=O)c1ccc2nc(N)nc(N)c2c1Cl | > 25 | < 0.25 | 5 (≈ 16.6 µM) | 12.2 | 7.5 | 10.3 |  |  | 17 | 15 (≈ 49.7 µM) | > 25 | > 25 |  | Delta MST (Plasmodium berghei [3]): 23.9 days; survivors at day 60 (Plasmodium berghei [20]): 1; MIC (Escherichia coli [18]): 5 µg/mL (≈ 16.6 µM) |
| Cc1c(S(=O)(=O)N(C)C)ccc2nc(N)nc(N)c12 | > 25 | < 0.25 | 1.5 (≈ 5.33 µM) |  |  |  |  | < 0.25 |  | 2 (≈ 7.11 µM) | 2.5 (≈ 8.89 µM) | > 25 |  | Delta MST (Plasmodium berghei [17]): 1.1 days; toxic deaths (Plasmodium berghei [21]): 5 |
| Nc1nc(N)c2cc(S(=O)(=O)N3CCCCC3Cc3ccccc3)ccc2n1 (stereo unspecified) | > 25 | < 0.25 | > 25 |  |  | 0.3 | 0.5 | > 25 | 0.3 | 2 (≈ 5.03 µM) | > 25 | > 25 |  |  |
| CCOC(=O)N1CCN(S(=O)(=O)c2ccc3nc(N)nc(N)c3c2)CC1 | > 25 | 2 (≈ 5.26 µM) | > 25 | 0.5 | 0.1 | 0.2 |  | > 25 | 4.1 | 2 (≈ 5.26 µM) | > 25 | > 25 | 4.7 | survivors at day 60 (Plasmodium berghei [15]): 4 |
| CC(C)N(C)S(=O)(=O)c1ccc2nc(N)nc(N)c2c1 |  |  |  |  | 0.5 | 0.7 |  |  | 7.3 |  |  |  | 6.9 | Delta MST (Plasmodium berghei [22]): 4 days |
| Nc1nc(N)c2cc(S(=O)(=O)Nc3cccc(Br)c3)ccc2n1 | > 25 | > 25 | > 25 | 0.5 | 0.3 | 0.3 | 4.1 | > 25 | 0.5 | > 25 | > 25 | > 25 | 1.7 |  |
| Nc1nc(N)c2cc(S(=O)(=O)Nc3ccc(Cl)c(Cl)c3)ccc2n1 | > 25 |  | > 25 | 8.1 | 0.3 | 3.1 |  | > 25 | 10.1 | 2.5 (≈ 6.51 µM) | > 25 | > 25 | 9.9 | MIC (Enterococcus faecalis [23]): > 25 µg/mL; survivors at day 60 (Plasmodium berghei [15]): 5 |
| Nc1nc(N)c2cc(S(=O)(=O)Nc3ccc(Cl)cc3)ccc2n1 |  |  |  | 4.9 | 0.5 | 0.7 | 13.9 |  | 9.3 |  |  |  | 14.7 |  |
| CN(c1cccc(Cl)c1)S(=O)(=O)c1ccc2nc(N)nc(N)c2c1 | > 25 | > 25 | > 25 | 0.5 | 0.3 | 0.3 | 11.9 | > 25 | 4.5 | > 25 | > 25 |  | 6.9 | MIC (Pseudomonas aeruginosa [7]): > 25 µg/mL |

Source: ChEMBL document CHEMBL1122803, “Folate antagonists. 22. Antimalarial and antibacterial effects of 2,4-diamino-6-quinazolinesulfonamides” (1984)
